Measured values taken from ChEMBL document CHEMBL1133596, “Synthesis and antitumor activities of novel pyrimidine derivatives of 2,3-O,O-dibenzyl-6-deoxy-L-ascorbic acid and 4,5-didehydro-5,6- dideoxy-L-ascorbic acid” (J Med Chem, 2000).
In brackets after ≈: the same amount, converted by molar mass.

Assays:
[1] = test system: HEL; assay: Evaluated for cytotoxic concentration required to reduce normal human embryonic lung (fibroblast) (HEL) cell growth by 50%; format: functional
Procedure, shortened: (§1)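 Normal human embryonic lung fibroblasts (HEL) were grown with compound. CC50 is the concentration, in µg/mL, that reduces HEL cell growth by 50%.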

[2] = test system: CCRF-CEM; assay: Evaluated for the inhibition of tumor cell growth of Human T-Lymphocyte cells (CEM/0); format: functional, cell-based
Procedure, shortened: (§2)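 Proliferation of the murine (L1210/0, FM3A/0) and human T-lymphoblast (Molt4/C8, CEM/0) lines was measured following the procedure originally described for mouse L1210 cells. IC50 is the concentration, in µg/mL, that inhibits tumour cell proliferation by 50%.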

[3] = test system: MOLT-4; assay: Evaluated for the inhibition of tumor cell growth of Human T-Lymphocyte cells (Molt4/C8); format: functional, cell-based; procedure, shortened: as §2
[4] = test system: HEL; assay: Evaluated for minimum cytotoxic concentration that causes a microscopically detectable alteration of normal HEL cell morphology; format: functional; conditions: Homo sapiens
Procedure, shortened: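 HEL fibroblast cultures were examined by microscope. MCC is the lowest concentration, in µg/mL, that causes a detectable change in normal cell morphology.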

[5] = test system: FM3A; assay: Evaluated for the inhibition of tumor cell growth of murine mammary carcinoma malignant tumor cell line (FM3A/0); format: functional, cell-based; conditions: Mus musculus; procedure, shortened: as §2
[6] = test system: L1210; assay: Evaluated for the inhibition of tumor cell growth of murine leukemia malignant tumor cell line (L1210/0); format: functional, cell-based; conditions: Mus musculus; procedure, shortened: as §2
[7] = test system: HEL; assay: Evaluated for cytotoxic concentration required to reduce normal human embryonic lung (fibroblast) HEL cell growth by 50%; format: functional; procedure, shortened: as §1
[8] = test system: MEF; assay: Evaluated for cytotoxicity against murine embryo fibroblasts (MEF); format: functional, Mus musculus
Procedure, shortened: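 Murine embryo fibroblasts (MEF) were tested for inhibition of proliferation following the method originally described for mouse L1210 cells. Values are given as cytotoxic concentrations in µg/mL.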

Structure (SMILES): O=C1OC(C(O)Cn2cc(C(F)(F)F)c(=O)[nH]c2=O)C(OCc2ccccc2)=C1OCc1ccccc1 (stereo not drawn)
- CC50 [1]: 31.7 µg/mL (≈ 61.1 µM)
- IC50 [2]: 19 µg/mL (≈ 36.6 µM)
- IC50 [3]: 47.4 µg/mL (≈ 91.4 µM)
- MCC [4]: 50 µg/mL
- IC50 [5]: 38.4 µg/mL (≈ 74.1 µM)
- IC50 [6]: 26 µg/mL (≈ 50.2 µM)

Structure (SMILES): O=C1OC(C(O)Cn2cc(F)c(=O)[nH]c2=O)C(OCc2ccccc2)=C1OCc1ccccc1 (stereo not drawn)
- IC50 [2]: 74 µg/mL (≈ 158 µM)
- CC50 [7]: 33.4 µg/mL (≈ 71.3 µM)
- IC50 [3]: 81.2 µg/mL (≈ 173 µM)
- MCC [4]: 50 µg/mL
- IC50 [5]: 52.2 µg/mL (≈ 111 µM)
- IC50 [6]: 65.6 µg/mL (≈ 140 µM)

Structure (SMILES): O=C1O/C(=C\Cn2cc(F)c(=O)[nH]c2=O)C(O)=C1O
- CC50 [1]: 23 µg/mL (≈ 85.1 µM)
- IC50 [2]: 20.9 µg/mL (≈ 77.4 µM)
- Cytotoxicity [8]: 0.92 µg/mL
- IC50 [3]: 31.8 µg/mL (≈ 118 µM)
- MCC [4]: > 50 µg/mL
- IC50 [5]: 0.78 µg/mL (≈ 2.89 µM)
- IC50 [6]: 1.4 µg/mL (≈ 5.18 µM)

Structure (SMILES): O=C1O/C(=C\Cn2ccc(=O)[nH]c2=O)C(O)=C1O
- CC50 [1]: > 50 µg/mL
- IC50 [2]: > 200 µg/mL
- IC50 [3]: > 200 µg/mL
- MCC [4]: > 50 µg/mL
- IC50 [5]: > 200 µg/mL
- IC50 [6]: > 200 µg/mL

Structure (SMILES): O=C1OC(C(O)Cn2ccc(=O)[nH]c2=O)C(OCc2ccccc2)=C1OCc1ccccc1 (stereo not drawn)
- IC50 [2]: 68.6 µg/mL (≈ 152 µM)
- CC50 [7]: > 50 µg/mL
- IC50 [3]: 67.8 µg/mL (≈ 151 µM)
- MCC [4]: > 50 µg/mL
- IC50 [5]: 74.1 µg/mL (≈ 165 µM)
- IC50 [6]: 70.8 µg/mL (≈ 157 µM)

Structure (SMILES): O=C1O/C(=C\Cn2ccc(=O)[nH]c2=O)C(OCc2ccccc2)=C1O
- CC50 [1]: > 50 µg/mL
- IC50 [2]: > 200 µg/mL
- IC50 [3]: > 200 µg/mL
- MCC [4]: > 50 µg/mL
- IC50 [5]: > 200 µg/mL
- IC50 [6]: > 200 µg/mL

Structure (SMILES): O=C1O/C(=C\Cn2cc(C(F)(F)F)c(=O)[nH]c2=O)C(O)=C1O
- CC50 [1]: > 50 µg/mL
- IC50 [2]: > 200 µg/mL
- IC50 [3]: > 200 µg/mL
- MCC [4]: > 50 µg/mL
- IC50 [5]: 162 µg/mL (≈ 506 µM)
- IC50 [6]: 76.1 µg/mL (≈ 238 µM)

Structure (SMILES): O=c1[nH]c(=O)n([C@H]2C[C@H](O)[C@@H](CO)O2)cc1F [FLOXURIDINE]
- IC50 [2]: 0.003 µg/mL (≈ 0.0122 µM)
- Cytotoxicity [8]: 0.0001 µg/mL
- IC50 [3]: 2.6 µg/mL (≈ 10.6 µM)
- IC50 [5]: 0.0008 µg/mL (≈ 0.00325 µM)
- IC50 [6]: 0.0003 µg/mL (≈ 0.00122 µM)

Structure (SMILES): O=c1[nH]cc(F)c(=O)[nH]1 [FLUOROURACIL]
- IC50 [2]: 1.2 µg/mL (≈ 9.23 µM)
- Cytotoxicity [8]: 0.2 µg/mL
- IC50 [3]: 2.9 µg/mL (≈ 22.3 µM)
- IC50 [5]: 0.02 µg/mL (≈ 0.154 µM)
- IC50 [6]: 0.04 µg/mL (≈ 0.308 µM)
